Experimental findings from publication PMC3137751 (Biochemistry, 2010) are described below.

Marks after values point to notes of the source that are not given here.

The data set “cross-linking” concerns the molecule itself. In words: cross-linking.
Data set [1] has as its target T1, Yeast NAD+-specific isocitrate dehydrogenase (IDH) (Saccharomyces cerevisiae, UniProt P28241+P28834).
T1 sequence (P28834 12-360): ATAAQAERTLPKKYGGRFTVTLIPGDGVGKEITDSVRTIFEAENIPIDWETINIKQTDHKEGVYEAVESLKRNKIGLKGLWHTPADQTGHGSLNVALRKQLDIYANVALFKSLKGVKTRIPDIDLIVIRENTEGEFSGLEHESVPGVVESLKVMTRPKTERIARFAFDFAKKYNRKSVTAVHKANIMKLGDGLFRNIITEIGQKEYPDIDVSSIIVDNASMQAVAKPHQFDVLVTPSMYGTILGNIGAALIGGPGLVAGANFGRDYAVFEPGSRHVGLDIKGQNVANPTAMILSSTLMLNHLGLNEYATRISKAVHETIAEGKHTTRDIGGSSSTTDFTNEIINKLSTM
T1 sequence (P28241 16-369): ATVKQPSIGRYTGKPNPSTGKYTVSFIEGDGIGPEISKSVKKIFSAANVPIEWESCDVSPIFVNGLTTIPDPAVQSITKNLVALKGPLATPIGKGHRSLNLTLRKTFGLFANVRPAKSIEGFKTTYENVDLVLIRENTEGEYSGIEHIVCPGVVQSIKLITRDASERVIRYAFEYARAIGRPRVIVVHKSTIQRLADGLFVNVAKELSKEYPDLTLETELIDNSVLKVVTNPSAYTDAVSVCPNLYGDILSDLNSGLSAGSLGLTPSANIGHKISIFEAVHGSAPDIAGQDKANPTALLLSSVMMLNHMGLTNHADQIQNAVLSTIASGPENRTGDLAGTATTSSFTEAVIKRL
Put plainly: Kinetic analyses: isocitrate saturation velocity curves of purified IDH enzymes. In kind it is biochemical. The settings on record: 100 μM AMP. Summed up: (§1)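 His-tagged IDH purified by Ni2+-NTA, stored at −20 °C in elution buffer with 20% glycerol, quantified by A280. Assays at 24 °C used 40 mM Tris-HCl pH 7.4, 4 mM MgCl2 and 0.5 mM NAD+. D-isocitrate was varied 0–5 mM, with or without 100 μM AMP, and NADH formation was followed. Apparent S0.5 and Hill coefficients came from saturation curves, Vmax as maximum velocity per mg, over two independent experiments.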

Data set [2] relates to Yeast NAD+-specific isocitrate dehydrogenase (IDH). The description is as above. In kind it is biochemical. Summed up: as §1

B1: IDH2 subunit (natural protein, yeast)
chain: ATVKQPSIGRYTGKPNPSTGKYTVSFIEGDGIGPEISKSVKKIFSAANVPIEWESCDVSPIFVNGLTTIPDPAVQSITKNLVALKGPLATPIGKGHRSLNLTLRKTFGLFANVRPAKSIEGFKTTYENVDLVLIRENTEGEYSGIEHIVCPGVVQSIKLITRDASERVIRYAFEYARAIGRPRVIVVHKSTIQRLADGLFVNVAKELSKEYPDLTLETELIDNSVLKVVTNPSAYTDAVSVCPNLYGDILSDLNSGLSAGSLGLTPSANIGHKISIFEAVHGSAPDIAGQDKANPTALLLSSVMMLNHMGLTNHADQIQNAVLSTIASGPENRTGDLAGTATTSSFTEAVIKRL
In the case of B1, the binding result in the data set “cross-linking” was “binds”.

B2: IDH1/IDH2: wild-type yeast NAD+-specific isocitrate dehydrogenase, octamer of IDH1 and IDH2 subunits, histidine tag on IDH1 (protein)
chain 1: ATAAQAERTLPKKYGGRFTVTLIPGDGVGKEITDSVRTIFEAENIPIDWETINIKQTDHKEGVYEAVESLKRNKIGLKGLWHTPADQTGHGSLNVALRKQLDIYANVALFKSLKGVKTRIPDIDLIVIRENTEGEFSGLEHESVPGVVESLKVMTRPKTERIARFAFDFAKKYNRKSVTAVHKANIMKLGDGLFRNIITEIGQKEYPDIDVSSIIVDNASMQAVAKPHQFDVLVTPSMYGTILGNIGAALIGGPGLVAGANFGRDYAVFEPGSRHVGLDIKGQNVANPTAMILSSTLMLNHLGLNEYATRISKAVHETIAEGKHTTRDIGGSSSTTDFTNEIINKLSTM
chain 2: ATVKQPSIGRYTGKPNPSTGKYTVSFIEGDGIGPEISKSVKKIFSAANVPIEWESCDVSPIFVNGLTTIPDPAVQSITKNLVALKGPLATPIGKGHRSLNLTLRKTFGLFANVRPAKSIEGFKTTYENVDLVLIRENTEGEYSGIEHIVCPGVVQSIKLITRDASERVIRYAFEYARAIGRPRVIVVHKSTIQRLADGLFVNVAKELSKEYPDLTLETELIDNSVLKVVTNPSAYTDAVSVCPNLYGDILSDLNSGLSAGSLGLTPSANIGHKISIFEAVHGSAPDIAGQDKANPTALLLSSVMMLNHMGLTNHADQIQNAVLSTIASGPENRTGDLAGTATTSSFTEAVIKRL
modifications: left off: histidine tag, C-terminal, kept
For the molecule B2, the “increase in the apparent affinity for isocitrate in the presence of AMP” value in data set [1] is ~ 5 fold. In data set [2] (absence of AMP), the “Hill coef. with respect to isocitrate, − AMP” value came out at 3.1. Also, the “Vmax (apparent), + AMP” value in data set [2] (isocitrate velocity saturation curve, presence of 100 μM AMP) is on record as 32.3/32.3 (±0.7/0.4) ^b units/mg. Besides, in data set [2] (presence of 100 μM AMP), the “Hill coef. with respect to isocitrate, + AMP” value came out at 3.5.
